Screening results (PubChem BioAssay)
TRPC4 block = blocks the mouse TRPC4 cation channel; Q9QUQ5; HEK293 TRPC4beta/mu-opioid, DAMGO-evoked Fluo4 calcium flux; active compounds read low; B-score at 10 µM; actives 0.39% (n = 300,000); AID 2247;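 active = B-score over 3 SD under the library average, no early fluorescence shift, positive overall ratio signal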
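Material: HEK293 cells with stable TRPC4beta plus mu-opioid receptor expression / Probe or stimulus: DAMGO in two steps, submaximal then maximal / Compound: single concentration per test compound / Technique: kinetic Fluo4 fluorescence imaging of calcium influx / Read-out: per-well B score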
TRPC4 potent = allosteric potentiators of mouse TRPC4 channel; Q9QUQ5; HEK293 TRPC4beta/mu-opioid, DAMGO EC20, Fluo-4 Ca2+ flux; active compounds read high; actives 0.42% (n = 310,000); B-score at 10 µM; AID 2227;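 active = B-score of calcium response area above 5 SD of library B-scores, with initial fluorescence ratio within 5 SD of library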;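 also: B-score of integrated fluorescence ratio over time as area under calcium response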
TRPC6 inhibitor = inhibitors of mouse TRPC6 channel; B-score at 10 µM; HEK293-TRPC6, membrane potential dye, ACh-evoked depolarization; active compounds read low; actives 1.1% (n = 310,000); Q61143;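 active = B-score under library mean minus 3 SD, initial fluorescence not abnormally high, positive integrated signal ratio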;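 also: B-score derived from integrated fluorescence ratio over the kinetic read; more negative B-score means stronger inhibition of depolarization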
Target sequence (Q61143 whole entry, looked up): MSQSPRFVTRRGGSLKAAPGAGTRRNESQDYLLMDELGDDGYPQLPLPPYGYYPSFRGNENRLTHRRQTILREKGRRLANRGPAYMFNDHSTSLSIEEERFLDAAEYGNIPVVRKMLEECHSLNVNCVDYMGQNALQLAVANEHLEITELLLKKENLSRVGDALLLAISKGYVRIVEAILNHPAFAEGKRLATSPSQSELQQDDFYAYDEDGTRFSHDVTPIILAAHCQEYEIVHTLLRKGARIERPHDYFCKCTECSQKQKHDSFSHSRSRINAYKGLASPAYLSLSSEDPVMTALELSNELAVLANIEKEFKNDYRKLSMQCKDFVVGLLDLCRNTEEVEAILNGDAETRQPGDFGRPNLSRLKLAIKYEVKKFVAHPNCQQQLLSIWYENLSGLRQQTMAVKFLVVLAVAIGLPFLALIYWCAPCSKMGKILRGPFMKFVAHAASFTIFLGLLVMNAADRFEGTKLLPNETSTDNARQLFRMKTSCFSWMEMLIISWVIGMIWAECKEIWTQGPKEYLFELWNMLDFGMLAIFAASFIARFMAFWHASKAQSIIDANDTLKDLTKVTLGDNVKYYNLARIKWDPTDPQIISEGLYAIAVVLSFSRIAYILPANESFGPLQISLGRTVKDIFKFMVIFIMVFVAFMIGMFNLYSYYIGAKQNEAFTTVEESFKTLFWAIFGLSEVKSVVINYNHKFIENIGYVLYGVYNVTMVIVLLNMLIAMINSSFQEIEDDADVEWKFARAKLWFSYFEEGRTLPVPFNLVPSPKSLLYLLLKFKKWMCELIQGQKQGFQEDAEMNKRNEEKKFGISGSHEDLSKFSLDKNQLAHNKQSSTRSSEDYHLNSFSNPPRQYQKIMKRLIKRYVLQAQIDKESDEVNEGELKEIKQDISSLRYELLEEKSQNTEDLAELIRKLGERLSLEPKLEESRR
Platelet DG rel = modulates dense granule release in human platelets. human platelet-rich plasma, SFLLRN dense granule ATP release, luminescence. inhibition, %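 (compounds screened at 7.5 µM in platelet-rich plasma)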. actives 0.22% (n = 300,000);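 active = mean replicate score, as percent of positive control, at or above 50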
TRPC4 agonist = opens the mouse TRPC4 cation channel. HEK293 TRPC4beta/mu-opioid, Fluo4 calcium fluorescence; active compounds read high. actives 0.49% (n = 310,000). B-score at 10 µM. Q9QUQ5;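 active = B-score above 5 SD of library B-scores, and initial fluorescence ratio not above library mean plus 5 SD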;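 also: positive B-score marks a calcium rise read as TRPC4 activation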
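System – HEK293 cells stably co-expressing mouse TRPC4beta and mu-opioid receptor · Signal – Fluo4 calcium-sensitive dye fluorescence, kinetic, 1 Hz baseline · Benchmarks – buffer (low) and maximal DAMGO (high) · Read-out – B score of integrated fluorescence ratio per well · Incubation – dye loading 45 min room temperature, 110 s kinetic read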
TRPC6 activator = activators of mouse TRPC6 channel. Q61143. HEK293-TRPC6 membrane potential dye fluorescence; active compounds read high. B-score at 10 µM. actives 0.13% (n = 310,000). AID 2550;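 active = B-score of the integrated fluorescence ratio above library mean plus 3 SD, and starting fluorescence ratio within library mean plus 5 SD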;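 also: higher score means more depolarization so channel activation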
TRPC4 spec 2 = second selectivity test of TRPC6 inhibitors: effect on mouse TRPC4 | AID 2776 | HEK293 TRPC4/MOR, membrane potential dye fluorescence; channel activated by saturating DAMGO dose | inhibition, % at 10 µM | shares compounds with TRPC6 inhibitor | actives 42% (n = 920);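 active = compounds whose fluorescence signal differed from control wells by over 3 SD, either direction, in both duplicate plates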
TRPC4 spec = selectivity of TRPC6 inhibitors: effect on mouse TRPC4; AID 2777; shares compounds with TRPC6 inhibitor; HEK293 TRPC4/mu-opioid, membrane potential fluorescence; actives 61% (n = 920); activity change, negative = inhibition, % at 10 µM;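 active = rise or fall in signal beyond 3 SD of buffer-only wells in both replicate plates, either sign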;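 also: integrated kinetic ratio of fluorescence range over baseline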
HEK293 MPD ctr 2-1 = parental HEK293 nonspecific activity of TRPC6 inhibitors, second screen; shares compounds with TRPC6 inhibitor; parental HEK293 membrane potential dye fluorescence; maximal acetylcholine challenge after compound addition; signal change vs control, % at 10 µM; actives 31% (n = 920);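 active = membrane potential signal moving either way by over 3 SD of the maximum-effect control, in both duplicate plates, meaning non-specific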
HEK293 MPD ctr-1 = checks TRPC6 inhibitor effects in parental HEK293 cells; shares compounds with TRPC6 inhibitor; parental HEK293 membrane potential dye fluorescence; membrane potential signal change, % at 10 µM; actives 60% (n = 920); AID 2780;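 active = membrane potential signal shifting up or down by more than 3 SD of buffer-only wells, on both duplicate plates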
HEK293 MPD ctr-2 = counter-screen for TRPC6 modulators: effect in parental HEK293 cells | shares compounds with TRPC6 inhibitor | membrane potential dye fluorescence | membrane potential signal change, % at 10 µM | actives 51% (n = 2,400) | AID 488924;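 active = membrane potential signal moves up or down beyond 5 SD from buffer-only wells, on both duplicate plates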
HEK293 MPD ctr 2-2 = second counter-screen for TRPC6 modulators: effect in parental HEK293 cells. shares compounds with TRPC6 inhibitor. membrane potential dye fluorescence; after compound, maximal acetylcholine stimulation. inhibition, % at 10 µM. actives 14% (n = 2,400). AID 488926;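 active = membrane potential signal drops by more than 5 SD from the mean control signal, in both duplicate plates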;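 also: plate controls were acetylcholine ECmax control wells for no effect and buffer only wells for full effect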
TRPC4 ctr mod = tests whether TRPC6 modulators also affect mouse TRPC4; HEK293 TRPC4/mu-opioid, membrane potential fluorescence; actives 69% (n = 2,400); shares compounds with TRPC6 inhibitor; AID 488927; percent change from control (negative = decrease, positive = increase), % at 10 µM;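 active = membrane potential signal moved up or down beyond 5 SD of buffer control wells, in both duplicate plates, actives on both sides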;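 also: plate controls were assay buffer wells for no effect and DAMGO maximal-effect wells for full effect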
TRPC4 ctr inh 2 = second selectivity test of TRPC6 modulators against mouse TRPC4; inhibition, % at 10 µM; AID 488928; actives 55% (n = 2,400); shares compounds with TRPC6 inhibitor; HEK293 TRPC4/mu-opioid, membrane potential dye fluorescence; stimulated with maximal-effect DAMGO;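 active = drop in membrane potential signal beyond 5 SD of the control wells in both duplicate plates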;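 also: TRPC4 counter screen for TRPC6 hits run under conditions tuned for TRPC6 not TRPC4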
TRPC6 inh conf = mouse TRPC6 inhibitor confirmation; inhibition, % at 10 µM; shares compounds with TRPC6 inhibitor; actives 43% (n = 3,300); HEK293-TRPC6, membrane potential dye, ACh-evoked depolarization;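 active = fluorescence ratio falls more than 5 SD below the full-stimulation control mean, in both duplicate runs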;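 also: integrated fluorescence ratio of peak minus minimum over baseline after agonist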
TRPC6 act conf = confirmation of mouse TRPC6 activators; AID 488961; actives 11% (n = 2,800); activation, % at 10 µM; shares compounds with TRPC6 inhibitor; HEK293-TRPC6 membrane potential dye fluorescence, FDSS;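 active = ratio signal rise beyond 5 SD above unstimulated control wells' mean, seen in both duplicate runs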;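 also: plate controls were buffer EC0 wells for no effect and acetylcholine ECmax response for full effect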
Numbers without * were called inactive; i = inactive; . = no result given; + = active, no number. Rows were chosen to be rich in hits. Some 2.5% of all compounds tested hit in one or more screens of this group.

SMILES	TRPC4 block	TRPC4 potent	TRPC6 inhibitor	Platelet DG rel	TRPC4 agonist	TRPC6 activator	HEK293 MPD ctr-2	HEK293 MPD ctr 2-2	TRPC4 ctr mod	TRPC4 ctr inh 2	TRPC6 inh conf	TRPC6 act conf	others
COc1ccc(-c2csc(N(CCCN(C)C)C(=O)c3cc(OC)c(OC)c(OC)c3)n2)cc1	i	i	-5.68*	2.4	i	i	i	i	i	66.5%*	i	i
CCOc1ccc(CNc2ccc3c(c2)ncn3C(C)(C)C)cc1	i	i	-8.54*	5.1	i	i	.	.	.	.	65.6%*	i	TRPC4 spec 2=i;TRPC4 spec=i;HEK293 MPD ctr 2-1=i;HEK293 MPD ctr-1=i
O=C(CNCc1ccccc1)NC1C2CC3CC(C2)CC1C3 (stereo unspecified)	i	i	-5.76*	4.2	i	i	i	i	9.0%*	35.5%*	60.0%*	.
Cc1[nH]nc(SCC(=O)NCc2ccc(Cl)cc2)c1[N+](=O)[O-]	i	i	i	-5.0	i	i	.	.	.	.	.	.
Cc1ccccc1C(=O)N1CCN(c2ccc([N+](=O)[O-])c(N3CCOCC3)c2)CC1	i	i	-5.37*	-2.2	i	i	i	i	i	i	i	i
CN(C)CCNC(=O)c1ccccc1	i	i	i	-1.6	i	i	.	.	.	.	.	.
CC(C)(C)C1CCC(=O)N(CCSc2ccccc2)CC1 (stereo unspecified)	i	i	-5.21*	6.0	i	i	190.5%*	i	44.0%*	i	i	.
c1ccc(CCNc2ccnc3cc4ccccc4cc23)cc1	i	i	i	-3.8	i	i	.	.	.	.	.	.
CCc1ccccc1NS(=O)(=O)c1ccc2c(c1)NC(=O)CC(=O)N2	i	i	-9.36*	7.3	i	i	.	.	.	.	i	i	TRPC4 spec 2=i;TRPC4 spec=i;HEK293 MPD ctr 2-1=i;HEK293 MPD ctr-1=i
CCCn1cc(C(=O)OCC)c(=O)c2cc(F)c(F)cc21	i	i	i	11.6	i	i	.	.	.	.	.	.
CCC(=O)N1CCc2cc(Br)cc(S(=O)(=O)NCCN3CCCC3)c21	i	i	i	-14.1	i	i	.	.	.	.	.	.
CCOC(=O)C1=C(C)NC(C)=C(C(=O)OCC)C1c1cccs1	i	i	i	-4.6	i	i	.	.	.	.	.	.
COc1ccc(CNC(=O)CN(C(=O)c2snc(C(N)=O)c2N)c2ccccc2F)cc1	i	i	i	-7.6	i	i	.	.	.	.	.	.
COc1ccc2nc(NCc3ccccc3)[nH]c2c1	-7*	i	-5.25*	-3.5	i	i	i	i	i	90.5%*	i	i
O=C(CSc1nnc(-c2cccs2)n1CC1CCCO1)N1CCCC1 (stereo unspecified)	i	i	i	3.3	i	i	.	.	.	.	.	.
CCn1cc(C(=O)NCCc2ccccc2)c(=O)c2cc(S(=O)(=O)N3CCCC3)ccc21	i	i	i	3.4	i	i	.	.	.	.	.	.
N#Cc1c2c(c(NCc3ccco3)n3c1nc1ccccc13)CCC2	i	i	i	.	i	i	.	.	.	.	.	.
CCOC(=O)c1cnc2c(OC)cccc2c1N1CCN(c2ccccc2OC)CC1	i	i	i	0.3	i	i	.	.	.	.	.	.
Cn1c(CNc2ccc(Cl)cc2)nnc1SCCN1CCCCC1	i	i	-5.14*	-3.5	i	i	i	i	17.5%*	38.0%*	i	i
Cc1ccc(C2C3=C(NCCN=C3c3ccccc3)C(=O)N2c2ccccc2)cc1 (stereo unspecified)	i	i	-6.62*	12.4	i	i	.	.	.	.	74.9%*	i	TRPC4 spec 2=16.5%*;TRPC4 spec=18.4%*;HEK293 MPD ctr 2-1=i;HEK293 MPD ctr-1=1.3%*
COc1cc(C)ccc1NC(=O)c1ccc(S(=O)(=O)N2CCOCC2)cc1	i	i	-6.06*	3.1	i	i	i	i	i	i	i	i
Cc1cccn2c(=O)c3cc(C(=O)NCCN4CCOCC4)c(=N)n(CCN4CCOCC4)c3nc12	i	i	-7.04*	-16.2	i	i	.	.	.	.	65.6%*	i	TRPC4 spec 2=71.5%*;TRPC4 spec=0.8%*;HEK293 MPD ctr 2-1=-124.0%*;HEK293 MPD ctr-1=i
Cn1c(=O)c2c(O)c(C=Nc3ccc(F)cc3)c(=O)n(C)c2n(C)c1=O	i	i	-6.58*	-7.8	i	i	-91.5%*	i	-14.5%*	i	i	i
CCc1cc(=O)oc2cc(C)cc(OCC(=O)NCCCn3ccnc3)c12	i	i	i	-1.1	i	i	.	.	.	.	.	.
Cc1ccc(N/C(N)=N/c2nc3c(c(=O)[nH]2)CCCC3)c(C)c1	i	i	i	-10.4	i	i	.	.	.	.	.	.
